According to the EternaBench riboswitch data:

System: MS2 coat protein
Assay: apparent Kd, MS2 coat protein; higher = weaker binding; RNA-MaP array; FMN 200 µM where present
In short: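 On Illumina sequencing-chip clusters, designs were transcribed by stalled E. coli RNA polymerase and titrated with SNAP-549-labelled MS2 coat protein (0.7 or 1.5 nM, doubling to 3 µM), without and then with constant ligand, in 100 mM Tris-HCl pH 7.5, 80 mM KCl, 4 mM MgCl2, BSA, DTT, yeast tRNA and Tween-20. Apparent Kd is the median of filtered per-cluster curve fits to green signal normalised to red-channel RNA signal and control-cluster median Fmax.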

[1] = designed as: OFF switch for flavin mononucleotide, no ligand
[2] = ligand present: flavin mononucleotide, designed as: OFF switch for flavin mononucleotide
[3] = designed as: ON switch for flavin mononucleotide, no ligand
[4] = ligand present: flavin mononucleotide, designed as: ON switch for flavin mononucleotide

| Sequence | apparent Kd [1] | apparent Kd [2] | apparent Kd [3] | apparent Kd [4] |
| --- | --- | --- | --- | --- |
| UAUACAAACGAAGGAUAUGGAUACAUGAGGAUCACCCAUGUAUGUAUGAUGAUCUAGAAAAUGGGCCAGAAGGUCGUGAUUAUU | 22.6 nM | 62.7 nM | – | – |
| UAUACUAGAUAGGAUAUACUUUAUUUUUUUUUCGUAGAAGGAUCUACAUGAGGAUCACCCAUGUUAACAGCAGU | 74.1 nM | 53.9 nM | – | – |
| UAUAUAUAGGCAGGAUAUACAUGAAUAUAUAAUAUAUUAUAUAAUAUAACAUGAGGAUCACCCAUGUAGAAGGGCCAUAAUAUA | 67 nM | 106 nM | – | – |
| UAUAUGUCAGGAUAUUAGUUGAGGUGGAAUUUAGCCUCAGCUGAGAAGGGACAUGAGGAUCACCCAUGUUCCUC | 22.1 nM | 241 nM | – | – |
| UAUAUUUUUAUAGGAUAUGGAUAUGAUGCAUAUCCAGAAGGGUGAAUAUAAUAUUUUCUGUACAUGAGGAUCACCCAUGUUUAG | – | – | 116 nM | 46.9 nM |
| UAUCUAGGCGAAGGAUAUCCGUCGCGAGAUACUGGAGAAGGUCGCCUUGAUACAUGAGGAUCACCCAUGUGGCGGGUGAACCAA | 37.9 nM | 16.4 nM | – | – |
| UAUCUAUUUAUGGGAUUAGAAUAUGAGGAUAUCAUUUUUUUAUACAUGAGGAUCACCCAUGUUUCUGAGAAGGCAUAUUUAAUA | – | – | 16.9 nM | 5.72 nM |
| UAUGAACAUGAGGAUCACCCAUGUGGUACGAUCACAGGAUAUCACCUCGGACGUGCGAUGUGAGAAGGGUGAUGGU | – | – | 81.6 nM | 29.4 nM |
| UAUGAAUGAGGAUAUGCAUAGUAGACUCCUCAUUUCUUCGGACAUGAGGAUCACCCAUGUAGAAGGCGUUGCGU | 33.1 nM | 58 nM | – | – |
| UAUGGUUAAGUCAGGAUAUACGUGCAGUUAUCUGAGUAGAAGGGACAUGAGGAUCACCCAUGUAUGGUAGUGUU | 75.3 nM | 86.4 nM | – | – |
| UAUUAACACGAAGGAUAUGCUUACAUGAGGAUCACCCAUGUAUGUAUAUUGAUCCAGAUUUUUGAGCAGAAGGUCGUGAGUAAA | 35.3 nM | 141 nM | – | – |
| UAUUAAUGCAAGGAUAUGCUUUUAAUUUUUUUUGCAGAAGGUGCAACAUGAGGAUCACCCAUGUUUCCGGGUAU | 26.5 nM | 39.1 nM | – | – |
| UAUUAGUGAGGAUAUGAGUCGUAGAACAAUAGUACUACGUCUCAGAAGGCACAUGAGGAUCACCCAUGUUCCUU | 13.6 nM | 44.9 nM | – | – |
| UAUUAGUGAGGAUAUGAGUCGUAGAACAAUAGUACUACGUCUCAGAAGGUACAUGAGGAUCACCCAUGUUCCUU | 12.7 nM | 14.4 nM | – | – |
| UAUUAUCACGAAGGAUAUGCUUACAUGAGGAUCACCCAUGUAUGUAUAUUGAUCCAGCGUUUUGAGCAGAAGGUCGUGAGUAAA | 20.1 nM | 74.3 nM | – | – |
| UAUUAUGUCAGAGGAUAUAUAAAUAAAUUUAUAACAUGAGGAUCACCCAUGUACUUUAGUGUGAGGUAGAAGGUUGAUAAGAUA | – | – | 37.2 nM | 22.6 nM |
| UAUUGAUAAUAUUUUAACAUGAGGAUCACCCAUGUCGCUAGACAGGAUAUAUUUUAUUUGUUUAAGUAGAAGGGUCGCAGAUUU | – | – | 150 nM | 130 nM |
| UAUUGAUAAUAUUUUAACAUGAGGAUCACCCAUGUCGCUAGACAGGAUAUAUUUUAUUUGUUUAAGUAGAAGGGUCGUAGAUUU | – | – | 200 nM | 152 nM |
| UAUUUUAACUAAGGAUAUCUAUAUUAUUUUGAAACAUGAGGAUCACCCAUGUUCAUGGGAUUAUAAGAGAAGGUAGAUGAAUAA | – | – | 27.5 nM | 11.7 nM |
| UCACAGGUUUAAGGCGUUCCCAGACAUGAGGAUCACCCAUGUAGAAGGACCGUAAGAAAUUUUCGGUAGGAUAUACAUUCAGGG | 28 nM | 31.9 nM | – | – |
| UCACCUGCCGAGGAUAUGAACGUAUUGAAUUGAUUAGAAGGCGGCACAUGAGGAUCACCCAUGUCACUGCACGC | 11.7 nM | 11.5 nM | – | – |
| UCACGGGACUAAGGAUAUACAUGAACUAUUAUUGUAGAAGGUAGAAUGUUAGAUUAUACACUAAACAUGAGGAUCACCCAUGUU | 21.1 nM | 19.6 nM | – | – |
| UCACGGGAUUGAGGAUAUAUAUUAAUUUUUUUUAUAGAAGGCAAAAUGUUAGAUUAUUCACUAUACAUGAGGAUCACCCAUGUU | – | 22.7 nM | – | – |
| UCAGAUGUACAUGAGGAUCACCCAUGUCAUAUGCCCGUGACACAGGAUAUCCAGGAUAGGCCAAAGGAGAAGGGUGAUCCGCGG | – | – | 103 nM | 158 nM |
| UCAGGCUUCGAGAAGGACAUGAAUCGUAGCAUUGCUACGAUGAAUUAUACAUGAGGAUCACCCAUGUAGGAUAUCGGAGUCUGC | – | 6.34 nM | – | – |
| UCAGGCUUCGAGAAGGACAUGAGGAUCACCCAUGUUAACAUGUAGCAGCCGUGAGGCUGCAUCAUGUAGGAUAUCGGAGUCUGC | 6.07 nM | 7.07 nM | – | – |
| UCAUAAUAGAUCCUAUUUAUCUACAUGAGGAUCACCCAUGUGCAGGAUAUGCUAAAAUUAAAAUAGCAGAAGGGCAAUAUCAGC | 109 nM | 365 nM | – | – |
| UCAUACGGUGAGGAUAUCUCCACUAAAGUGUGUAGAGAAGGCGCUACAUGAGGAUCACCCAUGUUUAUGGGCAG | 376 nM | 117 nM | – | – |

| Sequence | apparent Kd [1] | apparent Kd [2] | apparent Kd [3] | apparent Kd [4] |
| --- | --- | --- | --- | --- |
| UCAUCAGCGGGCGGGUCGGUUGGACAUGAGGAUCACCCAUGUAGAAGGACCGGUGGACUCCGGCGGUAGGAUAUACAUUUGGUG | 16.1 nM | 26.3 nM | – | – |
| UCAUGAUGGAAGAAGGGAGUCGUGCAUGACAACUCAGGAUAUUUCACAUGAGGAUCACCCAUGUCGAAGUAACAGUGUUGAUCA | 23.9 nM | 45.8 nM | – | – |
| UCAUGUUAGCAGGAUAUGCUAUUUAUCUUUUAUGCAGAAGGGCUUACAUGAGGAUCACCCAUGUAUUAAGUCUU | 18.9 nM | 52.5 nM | – | – |
| UCAUUAUAGAUCCAUUUUAACUACAUGAGGAUCACCCAUGUGCAGGAUAUCGAUUGUUUUACUUUCGAGAAGGGCAAAUACAGA | 78 nM | 202 nM | – | – |
| UCAUUUAAUACAGGAUAUGUUAGUAUACAGUAGAUUGGUUAUUACAUAAUAACAGAAGGGUAGAACAUGAGGAUCACCCAUGUA | – | – | 265 nM | 96.2 nM |
| UCAUUUUACACAGGAUAUAUUCAUAUACAGUUGUUUGGCUCUUACAUGUUAGUAGAAGGGUGCAACAUGAGGAUCACCCAUGUA | – | – | 279 nM | 274 nM |
| UCCAAACUUGGACUUGGUGGUGCAUAGGAUAUCCUUGGACAUGAGGAUCACCCAUGUACAACUGUGGAGAAGGGUGCAGGGCCU | – | – | 427 nM | 91.3 nM |
| UCCAAGCUAGGAUAUACCCAGGGUUUGUUCUCUAACAAAACACAUGAGGAUCACCCAUGUAGAAGGAGCCGGGA | 58.1 nM | 62.9 nM | – | – |
| UCCAGACAUGAGGAUCACCCAUGUGAGGAUAUGAUGCGAUCGUCGAAAGACGAUAGCAUCAGAAGGCACGUAUG | 33.7 nM | 48.3 nM | – | – |
| UCCUCACAUGAGGAUCACCCAUGUGAGGAUAUCAGCGCGUACGGGUUUCCGUAGUGUUUGAGAAGGCAUUUGGG | 16.6 nM | 29 nM | – | – |
| UCCUCGGUACGAGGAUAUUCACGACGGUGUUCGGAAGAAGGCGUACAUGAGGAUCACCCAUGUCCGUCGAAAGGACUAACCGGG | 49 nM | 68.5 nM | – | – |
| UCCUUACUGGUCAGGAUAUACAGUCGCGGGUGGGUGUAGAAGGGACAUGAGGAUCACCCAUGUACGUUGCAGCC | 40.6 nM | 40.9 nM | – | – |
| UCCUUCUGUUGAGGAUAUGUAAGACAGCGGCUGCUAUGGCGACACGCUGAUACAGAAGGCAACAUGAGGAUCACCCAUGUUCAA | 19.2 nM | 145 nM | – | – |
| UCGAAACAUGAGGAUCACCCAUGUGCUCACGACAUAGGAUAUACUAGCUCGAAGAGCUGCGUAGAAGGGUGAAGUG | – | – | 45.9 nM | 26.8 nM |
| UCGACCAGCGCCAGUCGAACAUGAGGAUCACCCAUGUACUCCAGAAGGCCGCCCAAGAACGGAGUGGAGGAUAUGGAGGUUCUC | – | – | 37.7 nM | 33.2 nM |
| UCGCGGGAGCAGAAGGGAUAGGCCUAUUGUCGUGGAGUCUAAACUUAACAUGAGGAUCACCCAUGUCAGGAUAUGCCCACGCGA | 9.89 nM | 10.5 nM | – | – |
| UCGCGGGUGCAGAAGGGAUAGGCCUAUUGUCGUGGUGUCUAAACUUAACAUGAGGAUCACCCAUGUCAGGAUAUGCCCACGCGA | 11.6 nM | 13.5 nM | – | – |
| UCGGACGUCGUAGGAUAUGUAGGAUAUUCCUACAUGAGGAUCACCCAUGUUGACAUGGAAGAAGGACAGAAGGACGAUGUCCAU | – | – | 192 nM | 4.7 nM |
| UCGGCGCGAGGAUAUACGUUUGCUUUUUGGGAUCGUUGCGUACAUGAGGAUCACCCAUGUAGAAGGCGCGCCGC | 17.6 nM | 73.8 nM | – | – |
| UCGGCGCGAGGAUAUACGUUUGCUUUUUUUCGUUUUUGUGUACAUGAGGAUCACCCAUGUAGAAGGCGCGCCGC | 15.2 nM | 22.4 nM | – | – |
| UCGGGUUAUACAGGAUAUGUUUAGGAUAAUACAUGCAGUUAUUAAUUAAUGACAGAAGGGUAUACAUGAGGAUCACCCAUGUCA | 707 nM | 374 nM | – | – |
| UCGUAACGAGGAUAUACAAGGGUCAGGCCCGCCUGACACACACAUGAGGAUCACCCAUGUAGAAGGUGUAGCGC | 19.4 nM | 18.4 nM | – | – |
| UCGUACAUUCGAGGAUAUCGGUGAUAAAUAAUACGAGAAGGCGAUUGUGGGCAUAACGCCUUAGACAUGAGGAUCACCCAUGUA | – | – | 75.6 nM | 51.5 nM |
| UCGUAUAAGGGCAUUACACAUGAGGAUCACCCAUGUACGUUAGAGGAUAUGCAUUUCAGUCGAACGUAGAAGGCUAGAGAAGGG | 117 nM | 100 nM | – | – |
| UCGUCGUCAGGAUAUUUUGUAUUGCAGAUUUCGCAGUUGCCAAAGAAGGGACAUGAGGAUCACCCAUGUAGUCU | 32.6 nM | 42.2 nM | – | – |
| UCGUGAAGGAUAGGAUAUGGACAUGAGGAUCACCCAUGUACAUGGGAAUGUAUACUGAAUUUGUACUAGAAGGGUUACAUAAAU | 49.8 nM | 36.6 nM | – | – |
| UCGUUCCGUGUAGGAUAUUGGCCUUCUCUGGGCCGAGAAGGACAUGAGGAUCACCCAUGUAUGUUAUUAUCGCGCGUGGCGCAU | 26.9 nM | 84.9 nM | – | – |
